Out of some 340,000 compounds screened, about 3,000 (0.88%) were called active. This excerpt belongs to a sample that is enriched for actives. Values without a mark were called inactive.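 How the source made its calls: active means inhibition above about 50% at 20 µM (limit read from the data); inactive means the rest.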
Target: Carboxy-terminal domain RNA polymerase II polypeptide A small phosphatase 1 (Homo sapiens) (UniProt Q9GZU7)
Test: inhibition of human SCP1 dephosphorylation activity – biochemical, colorimetric, uHTS, primary screen (AID 493091);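 further: plate controls were DMSO wells with enzyme for no effect and wells lacking enzyme for full effect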
Conditions: Recombinant Scp1, phosphopeptide, malachite green phosphate absorbance; at 20 µM; active compounds read high
Outline: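 Times: enzyme reaction 45 min at room temperature, colour 5 min, stabilisation 30 min. Material: SCP-1 catalytic fragment, aa 76-261. Medium: Acidic Tris acetate buffer with magnesium and detergent. Signal: colorimetric free-phosphate detection, absorbance 630 nm. Read-out basis: % inhibition of SCP-1 phosphate liberation. Reagent: Phosphorylated 17-residue peptide substrate.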

Chain of Carboxy-terminal domain RNA polymerase II polypeptide A small phosphatase 1 (Homo sapiens) (Q9GZU7 76-261 limits assumed): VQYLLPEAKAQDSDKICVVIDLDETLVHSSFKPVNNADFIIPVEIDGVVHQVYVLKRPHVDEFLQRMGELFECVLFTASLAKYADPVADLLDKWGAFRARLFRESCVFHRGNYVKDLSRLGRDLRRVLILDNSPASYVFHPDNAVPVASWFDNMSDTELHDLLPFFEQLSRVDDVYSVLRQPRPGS

Compound	inhibition
CN(c1ccccc1)S(=O)(=O)c1ccc(Cl)c(C(=O)OCC(=O)N2CCOCC2)c1	-10.4%
Cc1ccc(C(=O)N/N=C/c2cccc3ccccc23)cn1	0.35%
Cn1c(N)c(C(=O)COC(=O)c2ccc3ccccc3c2)c(=O)n(C)c1=O	53% (active)
Cc1ccnc(-n2sc3ccccc3c2=O)n1	70.8% (active)
O=C(Cc1ccc([N+](=O)[O-])cc1)N/N=C/c1ccco1	-11.8%
CNC1(c2nnnn2-c2c(C)cccc2C)CCOC(C)(C)C1 (stereo unspecified)	-10.7%
S=C(NCc1ccc2c(c1)OCO2)NCc1ccco1	-10.4%
CC(=O)Nc1ccc(NC(=O)CSc2nnc(C3CC3)n2-c2ccccc2)cc1	3.64%
Cc1ccc2c(c1)C(c1ccccc1)N(C(=O)c1ccc(S(=O)(=O)N3CCOCC3)cc1)CC(=O)N2 (stereo unspecified)	-1%
Cc1ccc(N=Cc2c(O)n(-c3nccs3)c(=O)c3ccccc23)c(C)c1	51.3% (active)
CCCCNc1nc2ccccc2nc1NS(=O)(=O)c1cccs1	-7.43%
Cc1cccc(NC(=O)CSc2nc3c(c(=O)[nH]2)CCC3)c1C	-1.16%
N/C(=N\OC(=O)Cc1ccccc1[N+](=O)[O-])c1ccc(Br)cc1	-4.88%
COc1cccc(CNC(=O)CN(C)S(=O)(=O)c2ccc3c(c2)c(=O)n(C)c(=O)n3C)c1	-11.9%
Cc1c(Cl)cnc(NC(=O)COC(=O)c2ccc(S(=O)(=O)NCc3ccco3)cc2)c1Cl	61.6% (active)
CCCCSc1nnc(-c2ccc(C)cc2)o1	81.5% (active)
N#CCc1c(C#N)c(N)nc(N2CCCC2)c1C#N	-4.92%
COc1ccc(/C(O)=C2/C(=O)C(=O)N(CC3CCCO3)C2c2ccc(OC)c(OC)c2)cc1 (stereo unspecified)	-4.81%
Cc1c(CC(=O)N2CCN(C(=O)C3COc4ccccc4O3)CC2)c(=O)oc2c(O)c(O)ccc12 (stereo unspecified)	79.7% (active)
CCCCNC(=O)CCn1nc(-c2ccc(Cl)cc2)ccc1=O	6.19%
Cc1nn(CC(=O)Nc2ccc3c(c2)OCO3)c(C)c1[N+](=O)[O-]	0.9%
CC(=O)N1CCN(C(=O)c2cc(-c3ccc(C)o3)nc3ccccc23)CC1	-8.9%
COc1cc(/C=N/NC(=O)c2cc(-c3ccccc3C)nc3ccccc23)cc(OC)c1O	-6.97%

Compound	inhibition
O=S(=O)(Nc1ccccc1Cl)c1cccc2nsnc12	67% (active)
Cc1nn2c3cc(N4CCOCC4)ccc3nc2c2ccccc12	7.49%
CCN(CC)c1ccc([N+](=O)[O-])cc1C(=O)O	-4.84%
CC1=CC(C)(C)N(C(=O)CSc2nnc(-c3ccccc3)o2)c2ccc(C)cc21	-2.74%
Cc1cccc(C)c1NC(=O)COC(=O)c1ccccc1O	-5.49%
Cc1c(CCC(=O)N[C@@H](CC(C)C)C(=O)O)c(=O)oc2c(C)c3oc4c(c3cc12)CCCC4	-2.45%
COc1ccccc1CN(C)C(=O)C1(c2ccc(Cl)cc2)CC1	-10.7%
Cc1ccccc1CSc1nnc(-c2ccccn2)n1N	-3.67%
CC(=O)c1cccc(NC(=O)c2cc(C)nn2-c2ccccc2)c1	-21.8%
COC(=O)c1cc(S(=O)(=O)Nc2ccc(C)c(F)c2)c[nH]1	-3.42%
COC(=O)c1sccc1NC(=O)CSc1ccccc1NS(=O)(=O)c1cc(Cl)ccc1Cl	-13.4%
CCC(C)NC(=O)N[C@@H](CCSC)C(=O)O (stereo partly specified)	-4.53%
O=[N+]([O-])c1cc(S(=O)(=O)Nc2cccc(Cl)c2)ccc1N=Nc1c(O)[nH]c2ccccc12	52.2% (active)
CC(C)CNC(=O)COC(=O)/C=C/c1ccco1	22.6%
Cc1nnc(SCc2ccc(C(=O)c3ccc(Cl)cc3)o2)n1-c1ccccc1	7.29%
Cc1c([N+](=O)[O-])c(N)nn1C	51% (active)
CCN(C(=O)COc1ccc(C(=O)c2ccccc2)cc1)c1ccccc1	-3.83%
COc1ccccc1OCCOc1ccc(/C=C2\C(=N)N3N=C(C)SC3=NC2=O)cc1	-7.04%
COc1cc(/C=C2/C(=O)NN(c3cccc(Cl)c3)C2=O)cc(Br)c1O	2.98%
COc1cccc(NC(=O)CCNS(=O)(=O)c2ccc3c(c2)oc(=O)n3C)c1	6.79%
Cc1ccc(S(=O)(=O)Nc2ccc3c(c2)C(=O)N([C@H](C)CO)C[C@@H](C)[C@@H](CN(C)C(=O)Nc2cccc4ccccc24)O3)cc1	59.1% (active)
O=C(NCCCNCc1ccccc1)c1ccc(/C=N/O)nc1	-4.62%
C#CCOCCOCCOCCNc1nc(N2CCN(C(=O)CCCCCCCCCCNC(=O)[C@H]([C@@H](C)CC)n3cc(CCCCN=C(N)N)nn3)CC2)nc(N2CCN(C(=O)CCCCCCCCCCNC(=O)[C@H](CO)n3cc(CCCSC)nn3)CC2)n1	53% (active)

Compound	inhibition
COC(=O)c1ccccc1NC(=O)CN(Cc1ccc(Cl)cc1)S(C)(=O)=O	-4.27%
CCOc1ccc(OCC)c(NC(=O)CCS(=O)(=O)c2ccc(C)cc2)c1	-14.2%
CCCc1nc(-c2cc3cc(C)ccc3[nH]c2=O)no1	65.2% (active)
Cc1cccc(Cn2cnc3c(N)c(C)c(C)cc32)c1	-2.5%
C=CCOc1ccc(/C=C/C(=O)OCC(=O)NC2CCCCCC2)cc1	22%
CCc1nnc(SCc2cccc(F)c2)nc1CC	-10.3%
COc1cccc2sc(N(CCCN(C)C)C(=O)CCS(=O)(=O)c3ccccc3)nc12	8.55%
ON=C1/C(=N\O)CC2(C/C1=N/O)OCCO2	58% (active)
CSCCC(NS(=O)(=O)c1ccc(C)cc1)C(=O)N(C)CC(=O)Nc1ccccc1Br (stereo unspecified)	-5.24%
CC(C)=CCN1CCN(Cc2cc3ccccc3[nH]2)CC1CCO (stereo unspecified)	-3.55%
Cc1nn(-c2cc(Cl)ccc2N)c(=O)c2ccccc12	60.1% (active)
Cc1ccc(N2C(=O)CC(Nc3cccc4ccccc34)C2=O)cc1 (stereo unspecified)	-3.84%
Cc1ccc(NC(=O)CN2C(=O)NC(C)(c3ccc(Cl)cc3)C2=O)c(Br)c1 (stereo unspecified)	-3.83%
CCC(C)OC(=O)C(C)Oc1ccc(-c2ccccc2)cc1 (stereo unspecified)	0.19%
COc1ccc2c(C)c(CCC(=O)NC3CC3)c(=O)oc2c1C	-1.31%
O=C1CCC/C=C\C[C@@H](CC(=O)N(CCO)Cc2ccccc2)C(=O)NCCO1	-0.23%
CCOC(=O)c1oc2c(CN3CCN(CCO)CC3)c(O)c(CC)cc2c(=O)c1-c1nc2ccccc2s1	-2.5%
CC(C)(C)OC(=O)C1=C(CO)CS[C@@H]2[C@H](NC(=O)Cc3ccccc3)C(=O)N12	1.29%
CCC(=O)N(CCc1ccccc1)Cc1cc2cc(C)ccc2[nH]c1=O	-1.18%
CCOc1ccc(NC(=O)c2ccc(NC(=O)COC(=O)c3ccc(NC(=O)CC#N)cc3)cc2)cc1	85.9% (active)
C/C=C(/C)C(=O)Nc1cccc(C2=NOC3(C2)C[C@@H](C(N)=O)N(C(=O)C2(C)CC2)C3)c1 (stereo partly specified)	-2.33%
CCC(=O)Nc1ccccc1N1CCN(S(C)(=O)=O)CC1	53.6% (active)
CC(C)c1cc(NCc2ccccn2)n2c(nc3ccccc32)c1C#N	-0.31%

Compound	inhibition
O=C(Nc1cccnc1Oc1ncnc2cc(Cl)ccc12)c1ccc(F)cc1	-6.88%
CC(Oc1ccc(-c2ccccc2)c(F)c1)c1ccn(S(=O)(=O)c2cccc3ccccc23)n1 (stereo unspecified)	-13.9%
CSc1nc(-c2ccco2)nn1C(=O)c1ccccc1Cl	-10.4%
Cc1cc(S(=O)(=O)N2CCOCC2)ccc1OCC(=O)N1CCOCC1	2.62%
Cc1ccc(C(=O)Nc2nc(N)n(-c3ccccc3)n2)cc1	-3.84%
O=C(c1ccc(S(=O)(=O)NCc2ccco2)cc1)N1CCN(c2ccccc2)CC1	22.5%
CC1CCCCC1NC(=O)C1CCCN1S(=O)(=O)c1cccc2nsnc12 (stereo unspecified)	-9.08%
COC(=O)c1ccc(S(=O)(=O)c2ccc(C(=O)OC)s2)s1	-2.05%
O=C(Nc1cc2c3c(c1)CC(=O)N3CCC2)c1ccccc1F	-6.14%
Cc1ccc(S(=O)(=O)/N=S(\C)C(C)C)cc1 (stereo unspecified)	-1%
Cc1cc(NC(=O)[C@H](C)NC(=O)c2ccco2)ccc1Br	-11%
COc1ccc(Cc2nnc(NS(=O)(=O)Cc3ccccc3)s2)cc1	-2.23%
Cc1ccc(/C=C/C(=O)Nc2ccc([N+](=O)[O-])c(NC(=O)/C=C/c3ccc(C)o3)c2)o1	53.2% (active)
CCCCCN1CC(O)=C(c2nc(-c3ccc(Cl)cc3)cs2)C1=N	94.9% (active)
Cc1ccc(NC(=O)CN(C)C(=O)c2ccc(Br)o2)cc1	1.38%
COc1ccc(Cc2nnc(NC(=O)Cc3cccs3)s2)cc1	87% (active)
CCOc1ccc(NC(=O)C2CC(=O)N=C(N)S2)cc1 (stereo unspecified)	-10.8%
CC(NC(=O)COc1ccc(-c2ccccc2)cc1)C1CCCO1 (stereo unspecified)	-2.02%
O=C(c1ccccc1)c1ccc(C(=O)N2CCN(c3ccccc3)CC2)cc1	0.99%
Cc1ccsc1C(=O)NNC(=O)COc1ccc(Br)cc1	-2.35%
N#CCC(=O)Nc1ccc(C(=O)OCC(=O)Nc2sc3c(c2C#N)CCCC3)cc1	1.62%
Nc1ccc2c(c1)C(=Cc1cccnc1)c1ccccc1-2	-0.04%

Reference: PubChem BioAssay AID493091 (Sanford-Burnham Center for Chemical Genomics, 2011)
